Assay results gathered from unrelated publications.
Lines come from different studies, so protocols differ.
MEP1A: Meprin A subunit alpha (MEP1A, Homo sapiens, UniProt Q16819)
AURKB: Aurora kinase B (AURKB, Homo sapiens, UniProt Q96GD4)
PFF0160c: Dihydroorotate dehydrogenase (quinone), mitochondrial (PFF0160c, Plasmodium falciparum, UniProt Q08210)
PDE5A: cGMP-specific 3',5'-cyclic phosphodiesterase (PDE5A, Homo sapiens, UniProt O76074)
HDAC2: Histone deacetylase 2 (HDAC2, Homo sapiens, UniProt Q92769)
PPO3: PPO3 (Agaricus bisporus, UniProt C7FF04)
ARAF: Serine/threonine-protein kinase A-Raf (ARAF, Homo sapiens, UniProt P10398)
KDM1A: Lysine-specific histone demethylase 1A (KDM1A, Homo sapiens, UniProt O60341)

Structure (SMILES) | target | assay | conditions | IC50
O=C(CCN(Cc1ccncc1)Cc1ccc2c(c1)OCO2)NO | MEP1A | enzyme activity, inhibitor | – | 0.474 µM
O=C(Nc1c[nH]nc1-c1nc2cc(CN3CCOCC3)ccc2[nH]1)NC1CC1 | AURKB | enzyme activity, inhibitor, mobility shift | – | 0.0023 µM
Cc1cc(Nc2cccc(Cl)c2)n2nc(CC3CC3)nc2n1 | PFF0160c | enzyme activity, inhibitor | – | > 10 µM
CCN1CC(=O)N2[C@H](c3ccc(OC)c(OC)c3)c3[nH]c4ccccc4c3C[C@@H]2C1=O | PDE5A | enzyme activity, inhibitor, FP | – | 4.35 µM
CN(CCCCNC(=O)c1cc2ccccc2[nH]1)[C@@H]1Cc2cccc3[nH]c(=O)n(c23)C1 | 5-hydroxytryptamine receptor 2A (HTR2A, Homo sapiens, UniProt P28223) | ligand displacement, radioligand | – | 1.94 µM
CCC(=O)CCCCC[C@@H]1NC(=O)[C@H](C)N(C)C(=O)C[C@H](CC(C)C)NC(=O)[C@H](Cc2c[nH]c3ccccc23)NC1=O | HDAC2 | enzyme activity, inhibitor | – | 0.04 µM
CCCCc1ccc(-c2ccc(-c3cc(C(=O)O)c4ccc(OC)cc4n3)o2)cc1 | Eukaryotic initiation factor 4A-I (EIF4A1, Homo sapiens, UniProt P60842) | ATPase activity, inhibitor, absorbance | – | > 150 µM
Cc1ccc(C(C)C)cc1NC(=O)COC(=O)c1ccc(O)cc1 | PPO3 | enzyme activity, inhibitor | – | 18 µM
CCCS(=O)(=O)Nc1ccc(F)c(C(=O)c2c[nH]c3ncc(Cl)cc23)c1F | ARAF | enzyme activity, inhibitor | lysate | 0.022 µM
Cc1ccc(C(C)C)cc1NC(=O)COC(=O)/C=C/c1ccccc1 | PPO3 | enzyme activity, inhibitor | – | 0.78 µM
Cc1cc(Nc2cc3ncccc3c(N[C@@H]3C[C@H]4CC[C@@H](C3)N4CCC#N)n2)n[nH]1 | AURKB | target engagement in cells, inhibitor, BRET | – | > 10 µM
Cc1ccc(C(C)C)cc1NC(=O)COC(=O)c1cccc(O)c1 | PPO3 | enzyme activity, inhibitor | – | 11 µM
CC(C)(C)N1C(=O)[C@H]2Cc3c([nH]c4ccccc34)[C@@H](c3cccnc3)N2C1=O | PDE5A | enzyme activity, inhibitor, FP | – | 0.41 µM
Cc1cnc(-c2ccc(-c3ccc(NC(=O)Nc4c(F)cc(F)cc4F)cc3F)c3c2C(=O)NC3)[nH]1 | AURKB | enzyme activity, inhibitor | – | 0.0037 µM
CC(C)(C)n1nc(-c2ccc3nc(OC4CC4)ccc3c2)c(C(N)=O)c1N | AURKB | cell-free assay, inhibitor | – | > 10 µM
COCCc1nc2nc(C)cc(Nc3cccc(Cl)c3)n2n1 | PFF0160c | enzyme activity, inhibitor | – | > 10 µM
COc1ccc(Nc2nc(N)c(C(=O)c3ccc(OC)c(OC)c3)s2)cc1 | Sphingosine kinase 1 (SPHK1, Homo sapiens, UniProt Q9NYA1) | enzyme activity, inhibitor | – | ~3 µM
CCN1C(=O)[C@H]2Cc3c([nH]c4ccccc34)[C@@H](c3cccnc3)N2C1=O | PDE5A | enzyme activity, inhibitor, FP | – | 0.14 µM
O=C(CCN(Cc1ccc2c(c1)OCO2)Cc1ccc(Cl)cc1F)NO | MEP1A | enzyme activity, inhibitor | – | 0.186 µM
CN1CCN(c2ccc(Nc3ncc4cc(C#N)c(=O)n(C5CCCC5)c4n3)cc2)CC1 | ARAF | enzyme activity, inhibitor | – | 0.566 µM
N#CC(C(=O)c1ccc(Cl)cc1Cl)=C1NC(=O)c2ccc(OCc3ccc4c(c3)OCO4)cc2N1 | Cytoplasmic dynein 1 heavy chain 1 (DYNC1H1, Homo sapiens, UniProt Q14204) | ATPase activity, inhibitor | – | 130 µM

Structure (SMILES) | target | assay | conditions | IC50
COc1ccc(C2=NN(C3CCCCCC3)C(=O)[C@@H]3CC=CC[C@H]23)cc1-c1ccc(C(N)=O)cc1 (relative stereo) | PDE5A | enzyme activity, inhibitor | – | > 10 µM
C#CCSc1nc(Sc2nnnn2-c2ccccc2)c2nnn(Cc3cccc(Cl)c3)c2n1 | KDM1A | enzyme activity, inhibitor, fluorescence | – | 0.074 µM
C=CC(=O)Nc1cc(Nc2nccc(Nc3cc(Cl)c(F)cc3C(C)(C)O)n2)c(OC)cc1N1CC[C@@H](N(C)C)C1 | Cytoplasmic tyrosine-protein kinase BMX (BMX, Homo sapiens, UniProt P51813) | enzyme activity, inhibitor | with preincubation | 2.29 µM
Nc1nc(N)c(N=Nc2ccc([N+](=O)[O-])cc2)c(N)n1 | PPO3 | enzyme activity, inhibitor, absorbance | – | 40.6 µM
Cc1cc(Nc2ccc(Cl)cc2)n2nc(CN(C)C)nc2n1 | PFF0160c | enzyme activity, inhibitor | – | > 10 µM
COc1ccc(N=Nc2c(N)nc(N)nc2N)cc1 | PPO3 | enzyme activity, inhibitor, absorbance | – | 43.8 µM
CCC[C@H](NC(=O)C1CN(C)C1)c1ncc(-c2cc3ccccc3nc2OC)[nH]1 | HDAC2 | enzyme activity, inhibitor, fluorescence | – | 0.75 µM
CCN1C(=O)[C@H]2Cc3c([nH]c4ccccc34)[C@@H](c3ccc(OC)c(OC)c3)N2C1=O | PDE5A | enzyme activity, inhibitor, FP | – | 5.11 µM
C#CCSc1nc(Sc2nnnn2-c2cccnc2)c2nnn(Cc3ccccc3Cl)c2n1 | KDM1A | enzyme activity, inhibitor, fluorescence | – | 0.127 µM
COCCOc1nc2nc(C)cc(Nc3ccc(Cl)cc3)n2n1 | PFF0160c | enzyme activity, inhibitor | – | > 10 µM
CN(C)C/C=C/C(=O)Nc1cccc(C(=O)Nc2ccc(Nc3nccc(-c4cccnc4)n3)cc2)c1 | Serine/threonine-protein kinase Nek3 (NEK3, Homo sapiens, UniProt P51956) | enzyme activity, inhibitor, radiometric | – | 0.185 µM
O=C(c1ccc2ccncc2c1)N1CCC2CC1CN2C(=O)c1n[nH]c(=O)c2ccccc12 (stereo not drawn) | Poly [ADP-ribose] polymerase 1 (PARP1, Homo sapiens, UniProt P09874) | enzyme activity, inhibitor | – | 1.42 µM
Nc1nc(N)c(N=Nc2ccc([N+](=O)[O-])cc2)c(Cl)n1 | PPO3 | enzyme activity, inhibitor, absorbance | – | 37.2 µM
Cc1cc(Nc2ccc(Cl)cc2)n2[nH]c(=O)nc2n1 | PFF0160c | enzyme activity, inhibitor | – | > 10 µM
O=C(Nc1ccn(Cc2ccc(O)cc2C(F)(F)F)n1)c1c(F)cccc1F | Sodium channel protein type 9 subunit alpha (SCN9A, Homo sapiens, UniProt Q15858) | ion current, inhibitor | – | > 10 µM
Cc1cc(Nc2ccc(C(F)(F)F)cc2)n2nc(OCCN(C)C)nc2n1 | PFF0160c | enzyme activity, inhibitor | – | > 10 µM
COc1ccc([C@@H]2c3[nH]c4ccccc4c3C[C@H]3C(=O)N(c4ccc(Cl)cc4)C(=O)N23)cc1OC | PDE5A | enzyme activity, inhibitor, FP | – | 5.36 µM
CNCCOc1nc2nc(C)cc(Nc3cccc(Cl)c3)n2n1 | PFF0160c | enzyme activity, inhibitor | – | > 10 µM
Nc1cc(Nc2ccc(C(F)(F)F)cc2)n2ncnc2n1 | PFF0160c | enzyme activity, inhibitor | – | 31 µM
Cc1cc(Nc2cccc(Cl)c2)n2nc(OCCN(C)C)nc2n1 | PFF0160c | enzyme activity, inhibitor | – | > 10 µM
N[C@@]1(C(=O)O)CC[C@]12CC[C@H]2C(=O)O | Glutamate racemase (Helicobacter pylori J99, UniProt Q9ZLT0) | enzyme activity, inhibitor | – | 18000 µM
